From paper PMC5601358 (Journal of Medicinal Chemistry, 2017) come the findings set out here.

Assay [1] concerns the target T1, human adenosine A3 receptor (Homo sapiens, UniProt P0DMS8).
T1 sequence (P0DMS8 1-318): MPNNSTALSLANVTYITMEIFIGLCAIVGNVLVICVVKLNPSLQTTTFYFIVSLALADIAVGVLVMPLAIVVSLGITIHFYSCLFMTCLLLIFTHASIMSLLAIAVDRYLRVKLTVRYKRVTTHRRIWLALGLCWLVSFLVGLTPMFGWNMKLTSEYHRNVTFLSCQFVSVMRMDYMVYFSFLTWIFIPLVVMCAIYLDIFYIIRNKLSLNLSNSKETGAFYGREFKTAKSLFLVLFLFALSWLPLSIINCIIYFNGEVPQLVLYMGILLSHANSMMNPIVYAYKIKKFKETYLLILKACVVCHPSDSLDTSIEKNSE
The assay is described as follows: Radioligand competition association assay with [3H]34. The assay is classed as binding. As to conditions: for residence time: read-out: RT (residence time).

In assay [2] the target is T2, hA3R stably expressed on CHO cell membranes (Homo sapiens, UniProt P0DMS8).
T2 sequence (P0DMS8 1-318): T1 sequence (P0DMS8 1-318)
The assay is described as follows: [35S]GTPγS binding assay, 2-Cl-IB-MECA-stimulated, Schild analysis. The assay is classed as biochemical. As to conditions: for Mode of antagonism: 2-Cl-IB-MECA concentration-effect curves, antagonist at 30-, 100-, 300-fold Ki; for Schild slope: Coincubation with 2-Cl-IB-MECA 30 min, 25 °C. An outline of the steps: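 CHO membranes stably expressing human A3 receptor (15 μg) in 50 mM Tris-HCl, 5 mM MgCl2, 1 mM EDTA, 0.05% BSA, 1 mM DTT, pH 7.4, with 1 μM GDP and 5 μg saponin. Agonist 0.1 nM–10 μM plus ~0.3 nM [35S]GTPγS (final). DMSO ≤0.1%. Basal: untreated membranes; maximum: 10 μM agonist. GF/B filtration, scintillation counting. Curves normalized and combined, n ≥ 3.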

For assay [3], the target named is T1, human adenosine A3 receptor. The assay is described as follows: Radioligand displacement assay with [3H]34. The assay is classed as binding. As to conditions: 25 °C, [3H]34, hA3R stably expressed on CHO cell membranes, n ≥ 3.

Structures are written as SMILES.

Take `CCCn1c(=O)c2c(nc3cc(OC)ccn32)n(Cc2ccccc2)c1=O` [Compound 1, 1-Benzyl-8-methoxy-3-propyl-1H,3H-pyrido[2,1-f]purine-2,4-dione]: in assay [1], the koff amounted to 0.00032 s⁻¹, the kon was 850000 M⁻¹ s⁻¹ and the residence time came out at 52 ± 0.3 min.

As for `COc1ccn2c(c1)nc1c2c(=O)n(CC2CC2)c(=O)n1Cc1ccccc1` [Compound 2, 1-Benzyl-3-(cyclopropylmethyl)-8-methoxypyrido[2,1-f]purine-2,4(1H,3H)-dione], in assay [1], the koff stood at 6e-05 s⁻¹, the kon amounted to 2.8e+06 M⁻¹ s⁻¹ and the residence time stood at 315 ± 105 min.

`COc1ccn2c(c1)nc1c2c(=O)[nH]c(=O)n1Cc1ccccc1` [Compound 5, 1-Benzyl-8-methoxy-1H,3H-pyrido[2,1-f]purine-2,4-dione]: in assay [1], the koff worked out at 0.014 s⁻¹, the kon is 530000 M⁻¹ s⁻¹ and the residence time was 2.2 ± 1.4 min. Moreover, in assay [2], the Mode of antagonism result was “surmountable antagonism” and the Schild slope is reported as 1.0 ± 0.2.

As to `CCCCCn1c(=O)c2c(nc3cc(OC)ccn32)n(Cc2ccccc2)c1=O` [Compound 9, 1-Benzyl-8-methoxy-3-pentyl-1H,3H-pyrido[2,1-f]purine-2,4-dione], in assay [1], the koff stood at 0.0006 s⁻¹, the kon was 1.1e+06 M⁻¹ s⁻¹ and the residence time turned out to be 28 ± 2.2 min.

On to `CCCCCCn1c(=O)c2c(nc3cc(OC)ccn32)n(Cc2ccccc2)c1=O` [Compound 10, 1-Benzyl-3-hexyl-8-methoxypyrido[2,1-f]purine-2,4(1H,3H)-dione], for which, in assay [1], the koff came to 8.2e-05 s⁻¹, the kon came out at 230000 M⁻¹ s⁻¹ and the residence time came out at 213 ± 35 min. For the same compound, the “pKi ± SEM” value in assay [3] is on record as 8.6 ± 0.1.

On to `CCCCCCCn1c(=O)c2c(nc3cc(OC)ccn32)n(Cc2ccccc2)c1=O` [Compound 11, 1-Benzyl-3-heptyl-8-methoxypyrido[2,1-f]purine-2,4(1H,3H)-dione], for which, in assay [1], the koff turned out to be 6.2e-05 s⁻¹, the kon worked out at 420000 M⁻¹ s⁻¹ and the residence time was 278 ± 45 min.

`C=CCn1c(=O)c2c(nc3cc(OC)ccn32)n(Cc2ccccc2)c1=O` [Compound 12, 3-Allyl-1-benzyl-8-methoxypyrido[2,1-f]purine-2,4(1H,3H)-dione]: the “pKi ± SEM” value in assay [3] is given as 8.3 ± 0.1.

For `COCCn1c(=O)c2c(nc3cc(OC)ccn32)n(Cc2ccccc2)c1=O` [Compound 15, 1-Benzyl-8-methoxy-3-(2-methoxyethyl)-1H,3H-pyrido[2,1-f]purine-2,4-dione], in assay [1], the koff turned out to be 0.00063 s⁻¹, the on-rate constant (kon) was 430000 M⁻¹ s⁻¹ and the residence time turned out to be 27 ± 2.6 min. The “pKi ± SEM” value in assay [3] came out at 7.7 ± 0.2.

Turning to `COc1ccn2c(c1)nc1c2c(=O)n(CC(C)C)c(=O)n1Cc1ccccc1` [Compound 17, 1-Benzyl-3-isobutyl-8-methoxypyrido[2,1-f]purine-2,4(1H,3H)-dione], in assay [1], the koff came out at 0.0002 s⁻¹, the kon amounted to 780000 M⁻¹ s⁻¹ and the residence time was 148 ± 102 min.

For `COc1ccn2c(c1)nc1c2c(=O)n(CC(C)(C)C)c(=O)n1Cc1ccccc1` [Compound 18, 1-Benzyl-8-methoxy-3-(3-neopentyl)-1H,3H-pyrido[2,1-f]purine-2,4-dione], in assay [1], the koff came out at 0.00011 s⁻¹, the kon is 550000 M⁻¹ s⁻¹ and the residence time came out at 250 ± 147 min.

On to `CCc1ccc(Cn2c(=O)n(CC3CC3)c(=O)c3c2nc2cc(OC)ccn23)cc1` [Compound 26, 3-(Cyclopropylmethyl)-1-(4-ethylbenzyl)-8-methoxypyrido[2,1-f]purine-2,4(1H,3H)-dione], for which the “pKi ± SEM” value in assay [3] was found to be 9.2 ± 0.04.

For the compound `COc1cccc(Cn2c(=O)n(CC3CC3)c(=O)c3c2nc2cc(OC)ccn23)c1` [Compound 27, 3-(Cyclopropylmethyl)-8-methoxy-1-(3-methoxybenzyl)pyrido[2,1-f]purine-2,4(1H,3H)-dione], in assay [1], the koff is 4.7e-05 s⁻¹, the kon came to 480000 M⁻¹ s⁻¹ and the residence time is 376 ± 58 min. Moreover, in assay [2], the Mode of antagonism entry is “insurmountable antagonism” and the Schild slope is recorded as 0.9 ± 0.2.

Consider `COc1ccc(Cn2c(=O)n(CC3CC3)c(=O)c3c2nc2cc(OC)ccn23)cc1` [Compound 28, 3-(Cyclopropylmethyl)-8-methoxy-1-(4-methoxybenzyl)pyrido[2,1-f]purine-2,4(1H,3H)-dione], for which, in assay [1], the koff is 7.8e-05 s⁻¹, the kon came to 480000 M⁻¹ s⁻¹ and the residence time amounted to 250 ± 72 min.

Consider `COc1ccn2c(c1)nc1c2c(=O)n(CC2CC2)c(=O)n1Cc1cccc(Cl)c1` [Compound 29, 1-(3-Chlorobenzyl)-3-(cyclopropylmethyl)-8-methoxypyrido[2,1-f]purine-2,4(1H,3H)-dione], for which, in assay [1], the koff came out at 0.00047 s⁻¹, the kon was found to be 820000 M⁻¹ s⁻¹ and the residence time worked out at 36 ± 5.5 min.

For the compound `COc1ccn2c(c1)nc1c2c(=O)n(CC2CC2)c(=O)n1Cc1ccc(Cl)cc1` [Compound 30, 1-(4-Chlorobenzyl)-3-(cyclopropylmethyl)-8-methoxypyrido[2,1-f]purine-2,4(1H,3H)-dione], in assay [1], the koff was found to be 0.00082 s⁻¹, the kon is 3e+06 M⁻¹ s⁻¹ and the residence time came to 20 ± 0.5 min.

For `COc1ccn2c(c1)nc1c2c(=O)n(CC2CC2)c(=O)n1Cc1ccc(Cl)c(Cl)c1` [Compound 31, 3-(Cyclopropylmethyl)-1-(3,4-dichlorobenzyl)-8-methoxypyrido[2,1-f]purine-2,4(1H,3H)-dione], in assay [1], the koff turned out to be 5.3e-05 s⁻¹, the kon was 100000 M⁻¹ s⁻¹ and the residence time turned out to be 391 ± 137 min.
